Experimental data as given in ChEMBL document CHEMBL3867450, “Synthesis of Natural Acylphloroglucinol-Based Antifungal Compounds against Cryptococcus Species” (J Nat Prod, 2016).
In brackets after ≈: the same amount, converted by molar mass. Activity calls are given as the source filed them. The calls are words filed in the database; no cut-off is given here.

Experiments:
[1] = test system: Cryptococcus bacillisporus; test: Antifungal activity against Cryptococcus gattii ATCC 32609 assessed as growth inhibition measured after 72 hrs by CLSI method; type: functional; conditions: ATCC 32609, 72 h
Outline: (§1)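 Susceptibility testing by a modified CLSI (formerly NCCLS) method against C. neoformans ATCC 90113, C. neoformans H99 (from Duke University) or C. gattii ATCC 32609. The top test concentration was 20 μg/mL. MIC is the lowest concentration allowing no detectable growth. IC50 is the concentration giving 50% growth inhibition.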

[2] = test system: Cryptococcus neoformans; test: Antifungal activity against Cryptococcus neoformans H99 assessed as growth inhibition measured after 72 hrs by CLSI method; type: functional; conditions: var grubii H99 ; outline: as §1
[3] = Antifungal activity against Cryptococcus neoformans ATCC 90113 assessed as growth inhibition measured after 72 hrs by CLSI method; type: functional; outline: as §1
[4] = Selectivity index, ratio of IC50 for African green monkey Vero cells to MIC for Cryptococcus neoformans ATCC 90113; type: toxicity, cell-based; conditions: read-out: Selectivity Index
Outline: (§2)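 Selectivity index is the mammalian-cell IC50 (neutral red assay, Vero or LLC-PK1) divided by the MIC against C. neoformans ATCC 90113 (modified CLSI method).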

[5] = Cytotoxicity against pig LLC-PK1 cells assessed as reduction in viable cells measured after 48 hrs by neutral red dye-based method; type: toxicity, cell-based; conditions: pig (Sus scrofa)
Outline: (§3)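 Vero (African green monkey kidney […]) and LLC-PK1 (pig kidney epithelial) cells were scored for viability by neutral red uptake. The top test concentration was 50 μg/mL. IC50 is the concentration causing 50% growth inhibition of the mammalian cells.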

[6] = Antifungal activity against Cryptococcus neoformans ATCC 90113 assessed as growth inhibition at 20 ug/ml measured after 72 hrs by CLSI method; type: functional
Outline: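 Primary screen against C. neoformans ATCC 90113 by a modified CLSI method at 20 μg/mL. Growth inhibition above 50% at this concentration was scored as active and taken to further testing.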

[7] = Selectivity index, ratio of IC50 for pig LLC-PK1 cells to MIC for Cryptococcus neoformans ATCC 90113; type: toxicity, cell-based; conditions: read-out: Selectivity Index; outline: as §2
[8] = Cytotoxicity against African green monkey Vero cells assessed as reduction in viable cells measured after 48 hrs by neutral red dye-based method; type: toxicity, cell-based; conditions: African green monkey (Chlorocebus sabaeus); outline: as §3
[9] = test system: Cryptococcus neoformans; test: Antifungal activity against Cryptococcus neoformans ATCC 90113 assessed as growth inhibition at 20 ug/ml measured after 72 hrs by CLSI method; conditions: read-out: GI
[10] = test system: Cryptococcus bacillisporus; test: Antifungal activity against Cryptococcus gattii ATCC 32609 assessed as growth inhibition at 20 ug/ml measured after 72 hrs by CLSI method; type: functional; conditions: ATCC 32609, 72 h, read-out: GI
[11] = test system: Staphylococcus aureus; test: Antibacterial activity against Staphylococcus aureus ATCC 29213 by CLSI method; type: functional

SMILES	MIC [1] [µg/mL]	MIC [2] [µg/mL]	MIC [3] [µg/mL]	selectivity ratio [4]	IC50 at 48 h [5] [µg/mL]	growth inhibition (GI) [6] [%]	selectivity ratio [7]	IC50 at 48 h [8] [µg/mL]	inhibition of growth at 20 µg/mL [9] [%]	inhibition of growth at 20 µg/mL [10] [%]	MIC [11] [µg/mL]	Activity [11]
CC(C)=CCc1c(O)cc(O)c(C(=O)C(C)C)c1O	5 (≈ 18.9 µM)	8.3 (≈ 31.4 µM)	5 (≈ 18.9 µM)	3.6	31 (≈ 117 µM)	> 50	6.2	18 (≈ 68.1 µM)	–	–	–	–
CCOC(=O)COc1cc(O)c(C(=O)C(C)C)c(O)c1	–	–	–	–	–	< 50	–	–	–	–	–	–
CC(C)C(=O)c1c(O)cc(O)c(C(=O)c2ccc(F)cc2)c1O	6.7 (≈ 21 µM)	11.7 (≈ 36.8 µM)	8.3 (≈ 26.1 µM)	1.6	27.5 (≈ 86.4 µM)	> 50	3.3	13.5 (≈ 42.4 µM)	–	–	–	–
C#CCc1c(O)cc(O)c(C(=O)C(C)C)c1O	–	–	–	–	–	< 50	–	–	< 50	< 50	–	–
CC(C)C(=O)c1c(O)cc(O)c(Cc2c(Cl)cccc2Cl)c1O	2.1 (≈ 5.91 µM)	4.2 (≈ 11.8 µM)	1 (≈ 2.82 µM)	27.5	29.5 (≈ 83 µM)	> 50	29.5	27.5 (≈ 77.4 µM)	–	–	–	–
CC(C)C(=O)c1c(O)cc(O)c(Cc2ccc(C(C)C)cc2)c1O	2.1 (≈ 6.39 µM)	2.1 (≈ 6.39 µM)	1.5 (≈ 4.57 µM)	> 33.3	> 50	> 50	> 33.3	> 50	–	–	10 (≈ 30.4 µM)	–
CC(C)C(=O)c1c(O)cc(OCc2ccc(C(C)C)cc2)cc1O	–	–	–	–	–	< 50	–	–	–	–	–	–
COc1cc(C(=O)c2c(O)cc(O)c(C(=O)C(C)C)c2O)cc(OC)c1OC	–	–	–	–	–	< 50	–	–	< 50	< 50	–	–
COc1ccc(C(=O)c2c(O)cc(O)c(C(=O)C(C)C)c2O)cc1	8.3 (≈ 25.1 µM)	10 (≈ 30.3 µM)	13.3 (≈ 40.3 µM)	0.8	24.8 (≈ 75.1 µM)	> 50	1.9	10.5 (≈ 31.8 µM)	–	–	–	–
CC(C)C(=O)c1c(O)cc(O)c(C(=O)C(C)C)c1O	2.1 (≈ 7.89 µM)	3.3 (≈ 12.4 µM)	2.5 (≈ 9.39 µM)	4.6	17.5 (≈ 65.7 µM)	> 50	7	11.5 (≈ 43.2 µM)	–	–	1.3 (≈ 4.88 µM)	–
CC(C)C(=O)c1c(O)cc(O)c(C(=O)c2ccccc2)c1O	8.3 (≈ 27.6 µM)	10 (≈ 33.3 µM)	10 (≈ 33.3 µM)	2.3	42.5 (≈ 142 µM)	> 50	4.3	23 (≈ 76.6 µM)	–	–	–	–
CC(C)C(=O)c1c(O)cc(O)c(Cc2ccc([N+](=O)[O-])cc2)c1O	5 (≈ 15.1 µM)	10 (≈ 30.2 µM)	6.7 (≈ 20.2 µM)	2.7	28 (≈ 84.5 µM)	> 50	4.2	18 (≈ 54.3 µM)	–	–	–	–
CCCC(=O)c1c(O)cc(O)c(C(=O)c2ccccc2)c1O	5 (≈ 16.6 µM)	6.7 (≈ 22.3 µM)	6.7 (≈ 22.3 µM)	2.1	27 (≈ 89.9 µM)	> 50	4	14.3 (≈ 47.6 µM)	–	–	–	–
CC(C)C(=O)c1c(O)cc(O)cc1OCc1c(F)cccc1Cl	5 (≈ 14.8 µM)	8.3 (≈ 24.5 µM)	5 (≈ 14.8 µM)	> 10	> 50	> 50	> 10	> 50	–	–	–	Active
C=CCc1c(O)cc(O)c(C(=O)C(C)C)c1O	–	–	–	–	–	< 50	–	–	< 50	< 50	–	–
CC(C)=CCC/C(C)=C/CC/C(C)=C/Cc1c(O)cc(O)c(C(=O)C(C)C)c1O	7.5 (≈ 18.7 µM)	5 (≈ 12.5 µM)	7.5 (≈ 18.7 µM)	3.3	27 (≈ 67.4 µM)	> 50	3.6	25 (≈ 62.4 µM)	–	–	–	–
COc1cccc2c1C(=O)c1c(O)c3c(c(O)c1C2=O)C[C@@](O)(C(=O)CO)C[C@@H]3O[C@H]1C[C@H](N)[C@H](O)[C@H](C)O1 [DOXORUBICIN]	–	–	–	–	1.3 (≈ 2.39 µM)	–	–	> 10	–	–	–	–
OC(Cn1cncn1)(Cn1cncn1)c1ccc(F)cc1F [FLUCONAZOLE]	25 (≈ 81.6 µM)	12.5 (≈ 40.8 µM)	6.3 (≈ 20.6 µM)	–	–	–	–	–	–	–	–	–
